M1 antag = M1 muscarinic receptor (rat) antagonism; P08482; CHO-M1 cells, Fluo-4 calcium, ACh EC80 antagonist mode; active compounds read low; B-score at 10 µM; hit rate 3.4% among 64,000;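 active = calcium fluorescence response, raw or row-and-column corrected B-score, differing from the plate sample mean either way at a set confidence level, mostly lower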
SF1 activator = activates the human nuclear receptor SF-1 | Q13285 | CHO-K1 Gal4-SF-1 LBD luciferase reporter; % increase over DMSO SF-1-specific signal | activation, % at 10 µM | hit rate 1.9% among 65,000 | AID 522;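 active = activation above the mean activation of all tested compounds plus 3 SD, cut at about 50% in these data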
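Assay system: CHO-K1 cells co-transfected with Gal4 DBD–human SF-1 LBD, 5xGal4 luciferase reporter / Input: 4,000 cells per well / Incubation: 20 h compound exposure at 37 °C after 1 h cell settling / Detection: SteadyLite luciferase luminescence / Control set: DMSO negative control and −SF1 background wells / Replication: one test per compound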
RORa activator = RORA (human) activation; AID 560; hit rate 1.5% among 65,000; CHO-K1 Gal4-RORA LBD luciferase reporter, luminescence; percent increase over mock-subtracted basal signal; activation, % at 10 µM; P35398;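 active = activation above the mean of all tested compounds plus 3 SD, cut at about 49% in these data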;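 note: 0% = DMSO-treated RORA cells and 100% = added signal equal to DMSO minus mock-transfected cells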
S1P1 ag-PAM = S1P1 (human) agonism or agonism potentiation; P21453; S1P1 CRE-bla cells, forskolin, beta-lactamase FRET, potentiator mode; S1P1 agonist co-added at EC20, 2 nM; 100% = saturating reference agonist, 0% = basal; activation, % at 9.5 µM; hit rate 0.57% among 56,000;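 active = activation above a cutoff set at the mean activation of all tested compounds plus 3 SD, cut at about 54% in these data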;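 note: forskolin at 4 µM as EC80 and the EC20 agonist is SEW2871; 100% = SEW2871 at its EC100 plus forskolin at EC80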
Target sequence (P21453 whole entry, looked up): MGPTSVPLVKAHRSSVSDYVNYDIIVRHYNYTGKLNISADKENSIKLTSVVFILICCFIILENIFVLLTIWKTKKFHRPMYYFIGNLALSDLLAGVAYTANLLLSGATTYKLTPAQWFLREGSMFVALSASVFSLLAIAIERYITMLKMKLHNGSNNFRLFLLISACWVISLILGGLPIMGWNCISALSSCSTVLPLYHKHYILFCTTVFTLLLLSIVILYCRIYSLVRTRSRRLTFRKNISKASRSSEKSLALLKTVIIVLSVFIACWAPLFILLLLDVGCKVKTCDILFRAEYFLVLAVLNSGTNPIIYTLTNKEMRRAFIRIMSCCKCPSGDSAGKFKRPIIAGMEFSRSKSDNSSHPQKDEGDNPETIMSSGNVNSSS
M1 agonist = M1 muscarinic receptor agonism | hit rate 3% among 64,000 | CHO-M1 cells, Fluo-4 calcium fluorescence, agonist mode; active compounds read high | B-score at 10 µM;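 active = fluorescence rise, raw or as B-score row- and column-corrected plate score, outside the 99.7% band of its plate's samples, either direction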
S1P3 agonist = activates the human S1P3 receptor | Q99500 | S1P3 NFAT-BLA reporter cells, agonism, FRET ratio; relative to 1 µM S1P, basal subtracted | activation, % at 4.5 µM | AID 373 | hit rate 0.1% among 60,000;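 active = activation above the screen-wide mean plus 3 SD, cut at about 4.5% in these data, passing the limit was not always enough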
Target sequence (Q99500 whole entry, looked up): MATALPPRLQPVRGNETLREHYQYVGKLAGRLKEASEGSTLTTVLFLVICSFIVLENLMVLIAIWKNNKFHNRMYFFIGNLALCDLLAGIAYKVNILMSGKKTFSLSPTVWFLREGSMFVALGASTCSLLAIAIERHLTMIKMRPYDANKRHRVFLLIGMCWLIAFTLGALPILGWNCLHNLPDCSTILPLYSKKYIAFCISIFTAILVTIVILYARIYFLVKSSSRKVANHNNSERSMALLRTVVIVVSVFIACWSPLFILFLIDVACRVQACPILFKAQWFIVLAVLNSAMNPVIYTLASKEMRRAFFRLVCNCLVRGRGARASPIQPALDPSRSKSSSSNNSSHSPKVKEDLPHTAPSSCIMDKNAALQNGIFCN
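Assay system: CHO cells stably expressing human S1P3, Gα16 and NFAT-β-lactamase reporter. Timing: overnight plating, 4 h compound 37 °C, 2 h substrate RT. Signal: β-lactamase FRET emission ratio 460/535 nm. Measure: percent activation versus median 1 µM S1P response, basal-subtracted, per plate. Repeats: primary screen single test, confirmation screen in triplicate.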
An asterisk follows results filed as active; / = no result given. Sampled rows, rich in hits. Any-hit rate of the full collection: about 8.8%.

SMILES | M1 antag | SF1 activator | RORa activator | S1P1 ag-PAM | M1 agonist | S1P3 agonist
COc1ccc(N2C(=O)CCC(C(=O)Nc3cccc(C)n3)C2c2ccc(OC)c(OC)c2)cc1 (stereo not given) | 0.65 | 4.8 | -3.1 | / | -0.621 | /
CCOCCn1c(SCc2c(F)cccc2Cl)nc2c1c(=O)[nH]c(=O)n2C | 0.486 | 3.9 | 7.1 | 12.4 | -0.27 | -3.8
O=C(Nc1ccc(NC(=O)C23CC4CC(CC(C4)C2)C3)cn1)c1ccco1 | -1.67 | 89.9* | 28.1 | 2.6 | 0.283 | -1.6
COc1ccc(-c2nnc(SC(C)C(=O)Nc3ccc4c(c3)OCCO4)o2)cc1 (stereo not given) | 0.522 | 49.6* | 25.3 | -25.3 | 0.222 | -0.8
CCOC(=O)Cn1ncc(-c2ccccc2)c1N | 0.0312 | 11.9 | 26.4 | / | -0.283 | /
CCC(C)c1ccc2oc(-c3ccc(NC(=O)Cn4cnc5c(=O)n(C)c(=O)n(C)c54)cc3)nc2c1 (stereo not given) | 0.0016 | 18.3 | 38.5 | 110.8* | -0.0122 | -0.5
COC(=O)c1cc2c(ccn2-c2ccc(F)cc2)n1CC(=O)N1CCN(C(=O)c2ccco2)CC1 | 0.907 | -9.1 | 2.9 | -72.2 | 0.59 | -0.7
Clc1ccc(-c2nnc(-c3ccco3)o2)cc1 | -0.204 | 35.3 | 49.9* | -13.4 | -0.62 | -0.5
C=CCSC1=N/C(=C\c2ccc(C)o2)C(=O)S1 | -0.488 | / | / | / | -1.05 | /
COC(=O)CC(=O)CSc1nc2c(cc1C#N)CCCCC2 | -0.307 | 78.0* | 39.5 | / | -1.67 | 0.0
O=C(Nc1ccc(NC(=O)C2CC2)nc1)c1ccccn1 | 0.554 | 12.7 | 8.0 | / | 1.93 | /
O=C(Nc1ccc2c(c1)OCO2)N1CCN(C(=O)C2CCCO2)CC1 (stereo not given) | / | 9.0 | 1.7 | / | / | -0.9
O=C(Cn1cnc2ccccc2c1=O)Nc1ccc2c(c1)OCCO2 | -1.23 | 59.1* | 42.4 | -6.8 | 0.284 | -0.7
COc1ccc(-n2nc(C(=O)NCC(=O)N3CCN(c4ccccn4)CC3)c3ccccc3c2=O)cc1 | -0.0415 | 60.5* | 23.4 | -10.9 | 1.23 | -0.9
c1ccc(-c2nc3nonc3nc2-c2ccccc2)cc1 | -1.9 | -26.5 | -38.9 | 3.6 | -0.325 | 6.1*
COc1ccccc1NC(=O)CSc1nnc(-c2ccc(C)cc2)o1 | 0.147 | 56.6* | 40.8 | -2.5 | 1.17 | -0.8
Cc1nc2c(sc3nc4c(cc32)COC(C)(C)C4)c(=O)n1CC(=O)NCc1ccco1 | 0.825 | 133.7* | 101.0* | / | 0.69 | /
CCn1c(C(=O)OC)cc2c1ccn2-c1ccc(F)cc1 | -0.000493 | 52.6* | 60.1* | -29.3 | -0.536 | -1.1
CN(C)c1ccc(NC(=O)Cn2cc3c(n2)CCCC3)cc1 | 0.117 | 15.6 | 45.1 | -14.6 | 0.0654 | -1.0
O=C(Nc1ccc(NC(=O)c2ccco2)nc1)c1ccccn1 | 1.27 | 51.5* | 26.9 | / | 1.63 | /
C=CCSc1nncn1/N=C/c1ccc(OC)cc1 | 0.0916 | 83.3* | 90.8* | -5.1 | 0.0495 | -0.2
CS(=O)(=O)N1CCN(c2nc3ccccc3s2)CC1 | -0.499 | 28.5 | 57.6* | -4.0 | 0.345 | 0.0
O=C(Nc1cccc(-c2cn3ccsc3n2)c1)c1ccccc1 | -0.732 | 26.6 | 48.8* | -8.6 | 0.471 | -0.1
CCOC(=O)c1sc(NC(=O)c2ccc(Cl)s2)cc1C | 0.0703 | 53.6* | 78.2* | 34.5 | 0.591 | -0.4
CC1(C2(O)CC(c3ccccc3)ON2)CCCCC1 (stereo not given) | -0.534 | 4.6 | -11.3 | -6.8 | 0.0768 | -3.6
SMILES | M1 antag | SF1 activator | RORa activator | S1P1 ag-PAM | M1 agonist | S1P3 agonist
CS(=O)(=O)N1CCN(Cc2ccccc2C(F)(F)F)CC1 | 1.53 | 2.9 | -11.8 | / | 0.0656 | 0.0
Cc1cc(C)cc(NC(=O)CCN2CC(C)OC(C)C2)c1 (stereo not given) | -0.796 | -17.8 | 7.9 | 1.0 | 1.6 | -0.9
CCOC(=O)c1c(C)n(C)c2ccc(OCC(O)CN(CC)CC)cc12 (stereo not given) | 0.0627 | 24.1 | 19.9 | -20.8 | 1.56 | -0.1
COC(=O)Cc1c(C)c2ccc(OCC(=O)N3CCOCC3)cc2oc1=O | -0.948 | -4.0 | -4.5 | -15.7 | 0.401 | -0.2
COc1ccccc1S(=O)(=O)Cc1ccc(C(=O)N2CCCC2)o1 | 0.208 | 4.1 | 12.6 | -5.1 | -0.986 | -0.7
CCN1CC=C2C(C1)C(c1ccc(Cl)s1)C(C#N)=C(N)C2(C#N)C#N (stereo not given) | 0.506 | -9.3 | 5.2 | 18.8 | 261* | 1.7
Cc1ccc2nc3c(cc(C#N)c(=O)n3-c3nccs3)c(=O)n2c1 | / | -14.5 | -19.0 | -110.4 | / | 12.0*
Cn1c(SCC(=O)NCc2ccc3c(c2)OCO3)nnc1-c1cccs1 | 0.343 | 14.4 | -5.5 | -1.9 | 0.537 | -1.2
CCN1CCN(Cc2ccc(NC(=O)Nc3ccc(OC)cc3)cc2)CC1 | -1.15 | 36.5 | 31.1 | -19.9 | -0.64 | -0.6
[N-]=[N+]=CC(=O)c1ccnc(C(=O)C=[N+]=[N-])c1 | 1.63* | 3.4 | -27.0 | 6.3 | -0.377 | -3.4
Cc1ccc(-c2c3c(=O)n(C)c(=O)n(C)c3c3c(C)cc(C)nn23)cc1 | -12.9* | -5.0 | -2.7 | 33.5 | 9.52* | -1.5
COCCNC(=O)c1cc2sc3ccccc3c2s1 | -0.759 | 50.5* | 61.1* | / | -0.403 | 0.3
Cn1c2c(c(=O)n(C)c1=O)C(c1cccc(Br)c1)C1C(=O)c3ccccc3C1=N2 (stereo not given) | 0.435 | 10.8 | -8.9 | -23.1 | 1.01 | -0.4
Nc1nc(N)c2sc3nc4c(cc3c2n1)CCC4 | -0.883 | 57.1* | 56.1* | -41.6 | 0.786 | -0.7
O=C(Cc1cccs1)Nc1nc2ccccc2s1 | 0.0829 | 39.0 | 58.5* | 4.8 | 0.225 | -0.9
O=C(Nc1nnc(CCN2CCOCC2)s1)C1CCCCC1 | 0.0239 | -2.8 | -7.7 | 3.1 | -0.00755 | -0.5
COc1cc2c(cc1NC(=O)C1CCCO1)oc1ccccc12 (stereo not given) | 0.478 | 77.5* | 58.5* | 17.4 | -0.0831 | -1.1
CCN(CC(=O)NCc1ccccn1)S(=O)(=O)c1ccc(Cl)cc1 | 0.795 | 6.8 | 1.2 | / | 0.0342 | -0.4
Cc1cccc2cc(C(c3nnnn3Cc3ccccc3)N3CCN(C)CC3)c(=O)[nH]c12 (stereo not given) | -0.0453 | -3.5 | -12.1 | 5.7 | -0.107 | -0.3
CC(=O)Nc1nc(-c2ccccc2)nc(C)c1C(C)=O | 0.189 | -7.8 | -16.1 | -24.1 | 0.0164 | -1.1
Cc1cc(N2CCN(C(=O)c3ccco3)CC2)n2nc(-c3cccc(F)c3)cc2n1 | -0.799 | -12.9 | -17.1 | -0.8 | 2.89* | 0.7
Cn1c(=O)oc2cc(S(=O)(=O)NCCC(=O)N3CCc4ccccc43)ccc21 | 0.218 | -0.1 | 0.8 | 3.2 | 0.00659 | 0.3
C=CCOn1c(=O)c(-c2ccc(OC)cc2)[n+]([O-])c2ccccc21 | -0.0316 | -14.9 | -11.9 | 4.0 | 0.107 | -1.3
COc1ccc(C(=O)N(Cc2ccco2)C(C(=O)NC2CCCC2)c2ccc(O)cc2)cc1OC (stereo not given) | -1.29 | 5.4 | -2.0 | 8.8 | 2.59* | -0.5
COc1cccc(N2CCN(c3ncnc4c3[nH]c3ccc(F)cc34)CC2C)c1 (stereo not given) | -6.13* | -96.1 | -95.2 | 115.2* | 7.78* | -8.3
